Reference: ChEMBL document CHEMBL1150108, “Isolation of S-n-butylcysteine sulfoxide and six n-butyl-containing thiosulfinates from Allium siculum” (2002)

What was measured:
Assay type in all cases: functional
[1] = system: Stenotrophomonas maltophilia; test: Antibacterial activity against Stenotrophomonas maltophilia ATCC 13637 at 10 ug/disk after overnight incubation by agar diffusion test; settings: for zone of inhibition at 10 µg/disc: read-out: Diameter of inhibition zone
In short: (§1)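 Disk diffusion on agar plates seeded with the named strain. Test samples were dissolved in EtOH, and a 10 µL aliquot was applied to a 6 mm paper disk to give 10, 250 or 500 µg per disk. Commercial antibiotic disks served as controls. Plates were incubated overnight at 37 °C, and the diameter of the inhibition zone around each disk was read in mm.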

[2] = system: Klebsiella pneumoniae subsp. pneumoniae; test: Antibacterial activity against Klebsiella pneumoniae subsp. pneumoniae ATCC 13833 at 10 ug/disk after overnight incubation by agar diffusion test; settings: for zone of inhibition at 10 µg/disc: read-out: Diameter of inhibition zone; in short: as §1
Escherichia coli [3] = test: Antibacterial activity against Escherichia coli ATCC 25922 at 10 ug/disk after overnight incubation by agar diffusion test; settings: read-out: Diameter of inhibition zone; in short: as §1
Bacillus cereus [4] = test: Antibacterial activity against Bacillus cereus ATCC 11778 at 10 ug/disk after overnight incubation by agar diffusion test; settings: for zone of inhibition at 10 µg/disc: read-out: Diameter of inhibition zone; in short: as §1
Pseudomonas aeruginosa [5] = test: Antibacterial activity against Pseudomonas aeruginosa ATCC 27853 at 10 ug/disk after overnight incubation by agar diffusion test; settings: read-out: Diameter of inhibition zone; in short: as §1
Staphylococcus aureus [6] = test: Antibacterial activity against Staphylococcus […] at 10 ug/disk after overnight incubation by agar diffusion test; settings: read-out: Diameter of inhibition zone; in short: as §1
Streptococcus agalactiae [7] = test: Antibacterial activity against Streptococcus agalactiae ATCC 13813 at 10 ug/disk after overnight incubation by agar diffusion test; settings: for zone of inhibition at 10 µg/disc: read-out: Diameter of inhibition zone; in short: as §1
[8] = system: Klebsiella pneumoniae subsp. pneumoniae; test: Antibacterial activity against Klebsiella pneumoniae subsp. pneumoniae ATCC 13833 at 500 ug/disk after overnight incubation by agar diffusion test; settings: read-out: Diameter of inhibition zone; in short: as §1
[9] = system: Stenotrophomonas maltophilia; test: Antibacterial activity against Stenotrophomonas maltophilia ATCC 13637 at 250 ug/disk after overnight incubation by agar diffusion test; settings: read-out: Diameter of inhibition zone; in short: as §1
Escherichia coli [10] = test: Antibacterial activity against Escherichia coli ATCC 25922 at 500 ug/disk after overnight incubation by agar diffusion test; settings: read-out: Diameter of inhibition zone; in short: as §1
Streptococcus agalactiae [11] = test: Antibacterial activity against Streptococcus agalactiae ATCC 13813 at 500 ug/disk after overnight incubation by agar diffusion test; settings: read-out: Diameter of inhibition zone; in short: as §1
Pseudomonas aeruginosa [12] = test: Antibacterial activity against Pseudomonas aeruginosa ATCC 27853 at 250 ug/disk after overnight incubation by agar diffusion test; settings: read-out: Diameter of inhibition zone; in short: as §1
[13] = system: Stenotrophomonas maltophilia; test: Antibacterial activity against Stenotrophomonas maltophilia ATCC 13637 at 500 ug/disk after overnight incubation by agar diffusion test; settings: read-out: Diameter of inhibition zone; in short: as §1
Staphylococcus aureus [14] = test: Antibacterial activity against Staphylococcus […] at 250 ug/disk after overnight incubation by agar diffusion test; settings: read-out: Diameter of inhibition zone; in short: as §1
[15] = system: Klebsiella pneumoniae subsp. pneumoniae; test: Antibacterial activity against Klebsiella pneumoniae subsp. pneumoniae ATCC 13833 at 250 ug/disk after overnight incubation by agar diffusion test; settings: read-out: Diameter of inhibition zone; in short: as §1
Staphylococcus aureus [16] = test: Antibacterial activity against Staphylococcus […] at 500 ug/disk after overnight incubation by agar diffusion test; settings: read-out: Diameter of inhibition zone; in short: as §1
Escherichia coli [17] = test: Antibacterial activity against Escherichia coli ATCC 25922 at 250 ug/disk after overnight incubation by agar diffusion test; settings: read-out: Diameter of inhibition zone; in short: as §1
Streptococcus agalactiae [18] = test: Antibacterial activity against Streptococcus agalactiae ATCC 13813 at 250 ug/disk after overnight incubation by agar diffusion test; settings: read-out: Diameter of inhibition zone; in short: as §1
Bacillus cereus [19] = test: Antibacterial activity against Bacillus cereus ATCC 11778 at 500 ug/disk after overnight incubation by agar diffusion test; settings: read-out: Diameter of inhibition zone; in short: as §1
Bacillus cereus [20] = test: Antibacterial activity against Bacillus cereus ATCC 11778 at 250 ug/disk after overnight incubation by agar diffusion test; settings: read-out: Diameter of inhibition zone; in short: as §1
Pseudomonas aeruginosa [21] = test: Antibacterial activity against Pseudomonas aeruginosa ATCC 27853 at 500 ug/disk after overnight incubation by agar diffusion test; settings: read-out: Diameter of inhibition zone; in short: as §1
Pseudomonas aeruginosa [22] = test: Antibacterial activity against Pseudomonas aeruginosa ATCC 27853 at 30 ug/disk after overnight incubation by agar diffusion test; settings: read-out: Diameter of inhibition zone
In short: (§2)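 Commercial antibiotic control disks were placed on agar plates seeded with the named strain. Plates were incubated overnight at 37 °C, and the diameter of the inhibition zone around each disk was measured in mm.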

[23] = system: Klebsiella pneumoniae subsp. pneumoniae; test: Antibacterial activity against Klebsiella pneumoniae subsp. pneumoniae ATCC 13833 at 30 ug/disk after overnight incubation by agar diffusion test; settings: read-out: Diameter of inhibition zone; in short: as §2
Staphylococcus aureus [24] = test: Antibacterial activity against Staphylococcus […] at 30 ug/disk after overnight incubation by agar diffusion test; settings: read-out: Diameter of inhibition zone; in short: as §2
Bacillus cereus [25] = test: Antibacterial activity against Bacillus cereus ATCC 11778 at 30 ug/disk after overnight incubation by agar diffusion test; settings: read-out: Diameter of inhibition zone; in short: as §2
Escherichia coli [26] = test: Antibacterial activity against Escherichia coli ATCC 25922 at 30 ug/disk after overnight incubation by agar diffusion test; settings: read-out: Diameter of inhibition zone; in short: as §2
Streptococcus agalactiae [27] = test: Antibacterial activity against Streptococcus agalactiae ATCC 13813 at 30 ug/disk after overnight incubation by agar diffusion test; settings: read-out: Diameter of inhibition zone; in short: as §2
[28] = system: Stenotrophomonas maltophilia; test: Antibacterial activity against Stenotrophomonas maltophilia ATCC 13637 at 30 ug/disk after overnight incubation by agar diffusion test; settings: read-out: Diameter of inhibition zone; in short: as §2

Compound	zone of inhibition at 10 µg/disc [1] [mm]	zone of inhibition at 10 µg/disc [2] [mm]	zone of inhibition at 10 µg/disc (Escherichia coli [3]) [mm]	zone of inhibition at 10 µg/disc (Bacillus cereus [4]) [mm]	zone of inhibition at 10 µg/disc (Pseudomonas aeruginosa [5]) [mm]	zone of inhibition at 10 µg/disc (Staphylococcus aureus [6]) [mm]	zone of inhibition at 10 µg/disc (Streptococcus agalactiae [7]) [mm]	zone of inhibition at 500 µg/disc [8] [mm]	zone of inhibition at 250 µg/disc [9] [mm]	zone of inhibition at 500 µg/disc (Escherichia coli [10]) [mm]	zone of inhibition at 500 µg/disc (Streptococcus agalactiae [11]) [mm]	zone of inhibition at 250 µg/disc (Pseudomonas aeruginosa [12]) [mm]	zone of inhibition at 500 µg/disc [13] [mm]	zone of inhibition at 250 µg/disc (Staphylococcus aureus [14]) [mm]	zone of inhibition at 250 µg/disc [15] [mm]	zone of inhibition at 500 µg/disc (Staphylococcus aureus [16]) [mm]	zone of inhibition at 250 µg/disc (Escherichia coli [17]) [mm]	zone of inhibition at 250 µg/disc (Streptococcus agalactiae [18]) [mm]	zone of inhibition at 500 µg/disc (Bacillus cereus [19]) [mm]	zone of inhibition at 250 µg/disc (Bacillus cereus [20]) [mm]	also measured
CC1(C)S[C@@H]2[C@H](NC(=O)[C@H](N)c3ccccc3)C(=O)N2[C@H]1C(=O)O [AMPICILLIN]	0	0	18	7	0	38	30	–	–	–	–	–	–	–	–	–	–	–	–	–	–
CCCC[S+]([O-])SC (stereo not drawn)	0	0	0	0	0	8	0	18	12	24	0	0	14	30	16	38	22	0	34	30	zone of inhibition at 500 µg/disc (Pseudomonas aeruginosa [21]): 8 mm
CCCCS[S+](C)[O-] (stereo not drawn)	0	0	0	0	0	0	0	20	12	20	24	0	17	20	12	26	14	16	28	22	zone of inhibition at 500 µg/disc (Pseudomonas aeruginosa [21]): 0 mm
CN(C)[C@@H]1C(O)=C(C(N)=O)C(=O)[C@@]2(O)C(O)=C3C(=O)c4c(O)cccc4[C@@](C)(O)[C@H]3C[C@@H]12 [TETRACYCLINE]	–	–	–	–	–	–	–	–	–	–	–	–	–	–	–	–	–	–	–	–	zone of inhibition at 30 µg/disc (Pseudomonas aeruginosa [22]): 10 mm; zone of inhibition at 30 µg/disc [23]: 18 mm; zone of inhibition at 30 µg/disc (Staphylococcus aureus [24]): 20 mm; zone of inhibition at 30 µg/disc (Bacillus cereus [25]): 27 mm; zone of inhibition at 30 µg/disc (Escherichia coli [26]): 18 mm; zone of inhibition at 30 µg/disc (Streptococcus agalactiae [27]): 28 mm; zone of inhibition at 30 µg/disc [28]: 13 mm
CCCCS[S+]([O-])CCCC (stereo not drawn)	0	0	0	8	0	10	0	8	8	16	34	0	16	34	8	38	10	30	40	34	zone of inhibition at 500 µg/disc (Pseudomonas aeruginosa [21]): 0 mm
O=C(N[C@H](CO)[C@H](O)c1ccc([N+](=O)[O-])cc1)C(Cl)Cl [CHLORAMPHENICOL]	–	–	–	–	–	–	–	–	–	–	–	–	–	–	–	–	–	–	–	–	zone of inhibition at 30 µg/disc (Pseudomonas aeruginosa [22]): 0 mm; zone of inhibition at 30 µg/disc [23]: 24 mm; zone of inhibition at 30 µg/disc (Staphylococcus aureus [24]): 18 mm; zone of inhibition at 30 µg/disc (Bacillus cereus [25]): 20 mm; zone of inhibition at 30 µg/disc (Escherichia coli [26]): 20 mm; zone of inhibition at 30 µg/disc (Streptococcus agalactiae [27]): 23 mm; zone of inhibition at 30 µg/disc [28]: 22 mm
GENTAMICIN	–	–	–	–	–	–	–	–	–	–	–	–	–	–	–	–	–	–	–	–	inhibition zone (IZ) [1]: 20 mm; inhibition zone (IZ) [2]: 22 mm; inhibition zone (IZ) (Bacillus cereus [4]): 22 mm; inhibition zone (IZ) (Streptococcus agalactiae [7]): 18 mm
